From ChEMBL document CHEMBL1949649, “5-sulfonyl-benzimidazoles as selective CB2 agonists-part 2” (Bioorg Med Chem Lett, 2012)
Values after ≈ are worked out from the molar mass of the structure shown. Active and inactive are the calls of the source. No cut-off for these calls is given here.

Experiments:
Cannabinoid receptor 2 = Cannabinoid receptor 2 (Homo sapiens, UniProt P34972); experiment: Agonist activity at human CB2 receptor; format: functional
Cannabinoid receptor 1 = Cannabinoid receptor 1 (Homo sapiens, UniProt P21554); experiment: Agonist activity at human CB1 receptor; format: functional
Chain of Cannabinoid receptor 1 (P21554 whole entry): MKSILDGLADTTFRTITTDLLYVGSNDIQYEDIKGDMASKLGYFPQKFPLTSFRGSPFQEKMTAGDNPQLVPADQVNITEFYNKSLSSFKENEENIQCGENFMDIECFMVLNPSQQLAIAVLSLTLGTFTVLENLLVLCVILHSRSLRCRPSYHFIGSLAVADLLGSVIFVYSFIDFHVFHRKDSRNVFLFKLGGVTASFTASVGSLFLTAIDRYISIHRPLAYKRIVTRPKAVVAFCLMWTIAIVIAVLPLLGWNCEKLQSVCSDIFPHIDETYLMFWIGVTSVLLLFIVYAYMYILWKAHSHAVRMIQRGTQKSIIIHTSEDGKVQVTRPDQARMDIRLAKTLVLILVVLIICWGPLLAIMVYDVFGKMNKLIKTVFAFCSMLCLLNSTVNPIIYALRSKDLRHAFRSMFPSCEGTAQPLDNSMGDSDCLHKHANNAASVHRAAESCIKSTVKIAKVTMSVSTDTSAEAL

[1] = Drug metabolism in human liver microsomes after 15 mins; format: ADME, Microsome; conditions: read-out: Drug metabolism
Rattus norvegicus [2] = experiment: Toxicity in rat up to 40 mg/kg, ip by modified tetrad test; format: organism-based; set-up: dose 40 mg/kg, route intraperitoneal; conditions: in vivo
[3] = Lipophilicity, Log P of the compound; format: physicochemical; conditions: octanol/water
[4] = Solubility of the compound in water; format: physicochemical
[5] = Drug metabolism in human liver microsomes at 5 uM after 60 mins; format: ADME, Microsome; conditions: read-out: Drug metabolism
In short: (§1)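 Test compound incubated at 5 µM with liver microsomes (human, rat, mouse or dog) for 60 min; read-out is % of compound metabolised.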

[6] = Drug metabolism in rat liver microsomes at 5 uM after 60 mins; format: ADME, Microsome; conditions: read-out: Drug metabolism; in short: as §1
[7] = Drug metabolism in mouse liver microsomes at 5 uM after 60 mins; format: ADME, Microsome; conditions: read-out: Drug metabolism; in short: as §1
[8] = Drug metabolism in dog liver microsomes at 5 uM after 60 mins; format: ADME, Canis lupus familiaris, Microsome; conditions: read-out: Drug metabolism; in short: as §1
[9] = Clearance in Sprague-Dawley rat at 2.5 mg/kg, iv and 10 mg/kg, po; format: ADME, organism-based; conditions: in vivo
[10] = Volume of distribution in Sprague-Dawley rat at 2.5 mg/kg, iv and 10 mg/kg, po; format: ADME, organism-based; conditions: in vivo
[11] = Half life in Sprague-Dawley rat at 2.5 mg/kg, iv; format: ADME, organism-based; set-up: dose 2.5 mg/kg, route intravenous; conditions: in vivo
[12] = Half life in Sprague-Dawley rat at 10 mg/kg, po; format: ADME, organism-based; set-up: dose 10 mg/kg, route oral; conditions: in vivo
[13] = Absolute oral bioavailability in Sprague-Dawley rat at 10 mg/kg; format: ADME, organism-based; conditions: in vivo
[14] = Ratio drug uptake in brain to plasma of Sprague-Dawley rat at 2.5 mg/kg, iv and 10 mg/kg, po; format: ADME, organism-based; conditions: read-out: BPR
In short: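 Rat tissue distribution study; brain and plasma levels compared as brain/plasma ratio.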

[15] = Clearance in Beagle dog at 1 mg/kg, iv and 5 mg/kg, po; format: ADME, organism-based, Canis lupus familiaris; conditions: in vivo
In short: (§2)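 Beagle dogs dosed at 1 mg/kg iv and 5 mg/kg po; plasma kinetics give clearance, volume of distribution, iv and po half-life, and absolute oral bioavailability.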

[16] = Volume of distribution in Beagle dog at 1 mg/kg, iv and 5 mg/kg, po; format: ADME, organism-based, Canis lupus familiaris; conditions: in vivo; in short: as §2
[17] = Half life in Beagle dog at 1 mg/kg, iv; format: ADME, organism-based, Canis lupus familiaris; set-up: dose 1 mg/kg, route intravenous; conditions: in vivo; in short: as §2
[18] = Half life in Beagle dog at 5 mg/kg, po; format: ADME, organism-based, Canis lupus familiaris; set-up: dose 5 mg/kg, route oral; conditions: in vivo; in short: as §2
[19] = Absolute oral bioavailability in Beagle dog at 5 mg/kg; format: ADME, organism-based, Canis lupus familiaris; conditions: in vivo; in short: as §2
Rattus norvegicus [20] = experiment: Antinociceptive activity in rat at 10 mg/kg by hot plate method; format: functional, organism-based; set-up: dose 10 mg/kg
Rattus norvegicus [21] = experiment: Antinociceptive activity in rat at 10 mg/kg by tail withdrawal reflex test; format: functional, organism-based; set-up: dose 10 mg/kg
Rattus norvegicus [22] = experiment: Antinociceptive activity in rat at 10 mg/kg by paw flick test; format: functional, organism-based; set-up: dose 10 mg/kg
Rattus norvegicus [23] = species: Rattus norvegicus; experiment: Antihyperalgesic activity against Freund's adjuvant-induced thermal hyperalgesia in rat; format: functional, organism-based
Rattus norvegicus [24] = species: Rattus norvegicus; experiment: Antihyperalgesic activity against carrageenan-induced thermal hyperalgesia in rat; format: functional, organism-based
Rattus norvegicus [25] = experiment: Antiallodynic activity in rat chronic constriction injury-induced neuropathic pain model assessed as reversal of pain response at 10 to 40 mg/kg/day, sc; format: functional, organism-based
In short: (§3)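 Chronic constriction injury of rats (n = 7 per group); daily subcutaneous dosing over repeated days, with morphine as comparator. Cold allodynia read as lifting on a cold plate at 0 °C for 4 min.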

Mus musculus = experiment: Antiinflammatory activity in mouse EAE model of multiple sclerosis assessed as delay in neurological signs of autoimmune encephalomyelitis disease progression at 40 mg/kg/day, po administered from day 8 to day 16; format: functional, organism-based
In short: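 Mice with experimental autoimmune encephalomyelitis given chronic oral dosing at 40 mg/kg; neurological signs scored as EAE disease scores over time.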

[26] = Solubility of the compound in 10% cyclodextrin
Rattus norvegicus [27] = experiment: Toxicity in rat assessed as decrease in body temperature at 10 mg/kg, ip by modified tetrad test; format: organism-based; set-up: dose 10 mg/kg, route intraperitoneal; conditions: in vivo
Rattus norvegicus [28] = experiment: Antiallodynic activity in rat chronic constriction injury-induced neuropathic pain model assessed as reversal of pain response at 40 mg/kg/day, sc; format: functional, organism-based; in short: as §3
Rattus norvegicus [29] = experiment: Antiallodynic activity in rat chronic constriction injury-induced neuropathic pain model assessed as reversal of pain response at 40 mg/kg/day, sc after 12 days; format: functional, organism-based; in short: as §3
Rattus norvegicus [30] = experiment: Toxicity in rat assessed as appearance of flat body posture at 2.5 mg/kg, ip by modified tetrad test; format: organism-based; set-up: dose 2.5 mg/kg, route intraperitoneal; conditions: in vivo

Chain of Cannabinoid receptor 2 (P34972 whole entry): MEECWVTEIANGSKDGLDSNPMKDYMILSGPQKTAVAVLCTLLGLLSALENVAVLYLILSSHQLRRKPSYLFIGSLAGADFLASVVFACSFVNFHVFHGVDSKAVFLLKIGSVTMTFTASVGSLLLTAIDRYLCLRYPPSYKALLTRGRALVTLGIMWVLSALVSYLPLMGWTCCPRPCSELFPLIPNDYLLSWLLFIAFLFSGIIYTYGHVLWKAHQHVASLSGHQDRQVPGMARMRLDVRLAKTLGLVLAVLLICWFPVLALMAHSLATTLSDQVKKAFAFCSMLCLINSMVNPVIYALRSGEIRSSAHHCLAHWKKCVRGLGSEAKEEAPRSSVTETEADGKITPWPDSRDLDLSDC

SMILES: CC(=O)N1CCC(Cn2c(C(C)(C)C)nc3cc(S(=O)(=O)CC4CC4)ccc32)CC1
- EC50 (Cannabinoid receptor 2): 8.2 nM
- EC50 (Cannabinoid receptor 1): > 10 µM
- metabolised at 0.25 h [1]: 18%
- Activity (Rattus norvegicus [2]): Non-toxic
- logP [3]: 1.67
- solubility [4]: 1500 µg/mL (≈ 3.48 mM)
- metabolised at 1 h, 5 µM [5]: 5%
- metabolised at 1 h, 5 µM [6]: 0%
- metabolised at 1 h, 5 µM [7]: 12%
- metabolised at 1 h, 5 µM [8]: 4%
- clearance [9]: 41.7 mL/min/kg
- Vd [10]: 4.4 L/kg
- half-life [11]: 78 min
- half-life [12]: 240 min
- bioavailability [13]: 56%
- Kp [14]: 0.18
- clearance [15]: 13.3 mL/min/kg
- Vd [16]: 1.9 L/kg
- half-life [17]: 180 min
- half-life [18]: 192 min
- bioavailability [19]: 86%
- Activity (Rattus norvegicus [20]): inactive
- Activity (Rattus norvegicus [21]): inactive
- Activity (Rattus norvegicus [22]): inactive
- Activity (Rattus norvegicus [23]): inactive
- Activity (Rattus norvegicus [24]): inactive
- Activity (Rattus norvegicus [25]): inactive
- Activity (Mus musculus): Active
- solubility [26]: 25 mg/mL (≈ 57.9 mM)

SMILES: COCC(=O)N1CCC(Cn2c(C(C)(C)C)nc3cc(S(=O)(=O)CCCC(F)(F)F)ccc32)CC1
- EC50 (Cannabinoid receptor 1): > 10 µM

SMILES: CCS(=O)(=O)c1ccc2c(c1)nc(C(C)(C)C)n2CC1CCS(=O)(=O)CC1
- EC50 (Cannabinoid receptor 2): 28 nM
- EC50 (Cannabinoid receptor 1): > 10 µM

SMILES: CC(=O)N1CCC(Cn2c(C(C)(C)C)nc3cc(S(=O)(=O)CCCC(F)(F)F)ccc32)CC1
- EC50 (Cannabinoid receptor 2): 13 nM
- EC50 (Cannabinoid receptor 1): > 10 µM
- metabolised at 0.25 h [1]: 17%

SMILES: CC(C)(C)c1nc2cc(S(=O)(=O)CC3CC3)ccc2n1CC1CCS(=O)(=O)CC1
- EC50 (Cannabinoid receptor 2): 8.4 nM
- EC50 (Cannabinoid receptor 1): 2.68 µM
- metabolised at 0.25 h [1]: 2%

SMILES: CC(C)(C)c1nc2cc(S(=O)(=O)CCCC(F)(F)F)ccc2n1CC1CCN(C=O)CC1
- EC50 (Cannabinoid receptor 1): 5.62 µM
- metabolised at 0.25 h [1]: 17%

SMILES: CC(=O)NCCCCCc1cc(S(=O)(=O)c2ccc3c(c2)nc(C(C)(C)C)n3CC2CCOCC2)ccn1
- EC50 (Cannabinoid receptor 2): 5.6 nM
- EC50 (Cannabinoid receptor 1): > 10 µM
- metabolised at 0.25 h [1]: 86%

SMILES: CCS(=O)(=O)c1ccc2c(c1)nc(C(C)(C)C)n2CC1CCN(C(C)=O)CC1
- EC50 (Cannabinoid receptor 2): 8.4 nM
- EC50 (Cannabinoid receptor 1): > 10 µM
- metabolised at 0.25 h [1]: 13%

SMILES: CC(=O)N1CCC(Cn2c(C(C)(C)C)nc3cc(S(=O)(=O)c4ccncc4)ccc32)CC1
- EC50 (Cannabinoid receptor 2): 4.6 nM
- EC50 (Cannabinoid receptor 1): > 10 µM
- metabolised at 0.25 h [1]: 29%

SMILES: COCCCc1cc(S(=O)(=O)c2ccc3c(c2)nc(C(C)(C)C)n3CC2CCOCC2)ccn1
- EC50 (Cannabinoid receptor 2): 1.1 nM
- EC50 (Cannabinoid receptor 1): > 10 µM
- metabolised at 0.25 h [1]: 93%

SMILES: COCCCOc1cc(S(=O)(=O)c2ccc3c(c2)nc(C(C)(C)C)n3CC2CCOCC2)ccn1
- EC50 (Cannabinoid receptor 2): 0.5 nM
- metabolised at 0.25 h [1]: 100%

SMILES: CC(C)(C)c1nc2cc(S(=O)(=O)c3nccs3)ccc2n1CC1CCN(C=O)CC1
- EC50 (Cannabinoid receptor 2): 8.4 nM
- EC50 (Cannabinoid receptor 1): 0.321 µM
- Activity (Rattus norvegicus [27]): Toxic

SMILES: CC(C)(C)c1nc2cc(S(=O)(=O)CCCC(F)(F)F)ccc2n1CC1CCN(C(=O)C(F)(F)F)CC1
- EC50 (Cannabinoid receptor 1): > 10 µM
- metabolised at 0.25 h [1]: 20%

SMILES: CC(=O)N1CCC(Cn2c(C(C)(C)C)nc3cc(S(=O)(=O)c4nccs4)ccc32)CC1
- EC50 (Cannabinoid receptor 2): 7.7 nM
- EC50 (Cannabinoid receptor 1): 3.43 µM
- metabolised at 0.25 h [1]: 9%
- Activity (Rattus norvegicus [2]): Non-toxic
- logP [3]: 1.9
- solubility [4]: 20 µg/mL (≈ 0.0434 mM)
- metabolised at 1 h, 5 µM [5]: 12%
- metabolised at 1 h, 5 µM [6]: 0%
- metabolised at 1 h, 5 µM [7]: 6%
- metabolised at 1 h, 5 µM [8]: 0%
- clearance [9]: 53.3 mL/min/kg
- Vd [10]: 1.3 L/kg
- half-life [11]: 210 min
- half-life [12]: 186 min
- bioavailability [13]: 35%
- Kp [14]: 0.05
- clearance [15]: 11.7 mL/min/kg
- Vd [16]: 3.7 L/kg
- half-life [17]: 240 min
- half-life [18]: 300 min
- bioavailability [19]: 100%
- Activity (Rattus norvegicus [20]): inactive
- Activity (Rattus norvegicus [21]): inactive
- Activity (Rattus norvegicus [22]): inactive
- Activity (Rattus norvegicus [23]): inactive
- Activity (Rattus norvegicus [24]): inactive
- Activity (Rattus norvegicus [28]): Active
- Activity (Rattus norvegicus [29]): Active
- Activity (Mus musculus): Active
- solubility [26]: 8 mg/mL (≈ 17.4 mM)

SMILES: CC(C)(C)c1nc2cc(S(=O)(=O)CCCC(F)(F)F)ccc2n1CC1CCOCC1
- EC50 (Cannabinoid receptor 2): 1.1 nM
- EC50 (Cannabinoid receptor 1): 0.32 µM
- metabolised at 0.25 h [1]: 36%
- Activity (Rattus norvegicus [27]): Toxic
- Activity (Rattus norvegicus [30]): Toxic
